Experimental data collected from several papers.
Compare with care: the assays were run in different laboratories.
Target: Rho-associated protein kinase 2 (ROCK2, Homo sapiens, UniProt O75116)

Compound | assay | conditions | measurement | value
C[C@H]1CC[C@H](n2c3cnccc3c3cnc(Nc4ccc5c(n4)CCN(C(=O)CO)C5)nc32)CC1 | cell-free assay | 1 µM | remaining signal | 95%
C=CC(=O)N1CCC[C@@H](n2nc(-c3ccc(Oc4ccccc4)cc3)c3c(N)ncnc32)C1 | enzyme activity, inhibitor | 1 µM | inhibition | 0%
C#Cc1cc(-c2cc(Nc3nc(N[C@@H](C)c4ccc(F)cn4)ncc3Cl)n[nH]2)ccc1C=O | enzyme activity, inhibitor | 0.2 µM | inhibition | 5.91%
N#Cc1ccc(NC(=O)Nc2ccccc2)cc1 | cell-free assay, competition with immobilised ligand | 25 µM | remaining binding | 63%
CN1CCN(C(=O)c2ccc(NC(=O)Nc3ccc(N(C)c4ccnc(Nc5ccc(CS(C)(=O)=O)cc5)n4)cc3)cc2)CC1 | binding | 1 µM | remaining binding | 1.5%
CC#CC(=O)N1CCC[C@H]1c1nc(-c2ccc(C(=O)Nc3ccccn3)cc2)c2c(N)nccn12 | enzyme activity, inhibitor | 1 µM | inhibition | 29%
C#Cc1cnc(Nc2ccnc(CO)c2)nc1Nc1ccccc1S(C)(=O)=NC#N (stereo not drawn) | cell-free assay | 1 µM | remaining signal | 49%
CCCCC(=O)Nc1ccc(-c2ccc3ncn(CCC)c(=O)c3c2)cn1 | binding, competition with immobilised ligand | 0.5 µM | remaining binding | 100%
Cc1cc(O)c(-c2ccc([C@@H](C)CN(C)C)cc2)c2c1[nH]c(=O)c1sccc12 | enzyme activity, inhibitor | 0.1 µM | inhibition | 14.6%
